By IC50 is commonly meant the midpoint of a concentration-inhibition curve.

Data set [1] can be described thus: Selectivity index, ratio of IC50 for rat L6 cells to IC50 for chloroquine-resistant Plasmodium falciparum K1. It is filed as toxicity, cell-based. Conditions: read-out: Ratio IC50. Summed up:
(§1)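 SI is the IC50 in cultured L6 rat myoblasts (3-day drug exposure, Alamar blue viability) divided by the parasite IC50. Parasite assays used serial dilutions at 37°C. T. cruzi: intracellular, 4 days, β-galactosidase read-out with CPRG. T. b. rhodesiense: axenic, 3 days, Alamar blue. P. falciparum: 3 days, hypoxanthine incorporation. L. amazonensis: intracellular.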

In data set [2] the test system is Plasmodium falciparum. Kind of data set: Antiparasitic activity against chloroquine-resistant Plasmodium falciparum K1 after 3 days by [3H]-hypoxanthine incorporation assay. Format: functional, organism-based. The essentials:
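Erythrocytic-stage parasites exposed to serial drug dilutions at 37°C for 3 days; viability read by tritium-labelled hypoxanthine incorporation.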

Data set [3] concerns Trypanosoma brucei rhodesiense. Kind of data set: Antiparasitic activity against Trypanosoma brucei rhodesiense STIB900 trypomastigotes after 3 days by Alamar blue assay. Format: functional, organism-based. Conditions: STIB900, 72 h. Summed up:
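Axenic trypomastigote bloodstream forms, strain STIB900, exposed to serial drug dilutions for 3 days at 37°C. Viability read by Alamar blue.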
A general note: Resazurin is reduced to fluorescent resorufin, in cell work by metabolically active cells.

Data set [4] has as its system Trypanosoma cruzi. Kind of data set: Antiparasitic activity against Trypanosoma cruzi Tulahen LacZ/C4 amastigotes after 4 days by beta-galactosidase reporter gene assay. It is filed as functional, organism-based. Conditions: Tulahen LacZ/C4, 96 h. The essentials:
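Intracellular amastigotes of strain Tulahen LacZ/C4 given serial drug dilutions for 4 days at 37°C. The endpoint is the β-galactosidase reporter, read as a colour change after adding CPRG substrate.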
A general note: A reporter such as luciferase makes a cellular process visible.

Data set [5] is described as follows: Selectivity index, ratio of IC50 for rat L6 cells to IC50 for Leishmania amazonensis. Format: toxicity, cell-based. Conditions: read-out: Ratio IC50. Summed up:
as §1

The nature of data set [6]: Selectivity index, ratio of IC50 for rat L6 cells to IC50 for Trypanosoma brucei rhodesiense STIB900 trypomastigotes. Format: toxicity, cell-based. Conditions: read-out: Ratio IC50. Summed up:
as §1

A short description of data set [7]: Selectivity index, ratio of IC50 for rat L6 cells to IC50 for Trypanosoma cruzi Tulahen LacZ/C4 amastigotes. Format: toxicity, cell-based. Conditions: read-out: Ratio IC50. The essentials: as §1
The test system of the next data set is L6. Kind of data set: Cytotoxicity against rat L6 cells after 3 days by Alamar blue assay. Format: cell-based. Conditions: L6, 72 h. Summed up: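 L6 rat myoblast cells cultured with compound for 3 days. Viability measured by Alamar blue.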
In data set [8] the test system is Trypanosoma cruzi. Description: Ratio of benznidazole IC50 to compound IC50 for Trypanosoma cruzi Tulahen LacZ/C4 amastigotes. It is filed as functional.
In data set [9] the test system is Plasmodium falciparum. Kind of data set: Ratio of pentamidine IC50 to compound IC50 for chloroquine-resistant Plasmodium falciparum K1. It is filed as functional.
The next data set concerns Leishmania amazonensis. Description: Antiparasitic activity against Leishmania amazonensis infected in CD-1 mouse macrophages after 72 hrs by spectrophotometric analysis. It is filed as functional, organism-based.

Consider `CC(C)Oc1cc(NC(=N)c2ccccn2)ccc1-c1ccc(-c2ccc(NC(=N)c3ccccn3)cc2OC(C)C)o1`, for which the selectivity ratio was 20.1 in [1], 34.5 in [5], 25 in data set [6] and 30 in [7]. Besides, the 50% inhibitory concentration (IC50) in the data set with Plasmodium falciparum [2] came to 149 nM; in data set [3], 120 nM; in the data set with Trypanosoma cruzi [4], 100 nM.
On to `CC(C)Oc1cc(NC(=N)c2ncccn2)ccc1-c1ccc(-c2ccc(NC(=N)c3ncccn3)cc2OC(C)C)o1.Cl`, for which the selectivity ratio in data set [1] amounted to 682; in data set [5], 8.29; in data set [6], 181; in data set [7], 29. Further, the IC50 stood at 8.5 nM in the data set on Plasmodium falciparum [2], 32 nM in data set [3], 200 nM in the data set on Trypanosoma cruzi [4] and 5800 nM in the data set on L6. Besides, the “Ratio IC50” value in the data set on Trypanosoma cruzi [8] was determined as 9; in the data set with Plasmodium falciparum [9], 5.
On to `CC(C)Oc1cc(NC(=N)c2cnccn2)ccc1-c1ccc(-c2ccc(NC(=N)c3cnccn3)cc2OC(C)C)o1`, for which the selectivity ratio in data set [1] is more than 234; in data set [5] it was 34.8; in [6] it was more than 16; in data set [7] it was more than 8.1. The half-inhibitory concentration (IC50) in the data set with Plasmodium falciparum [2] is 552 nM; in [3], 8080 nM; in the data set on Trypanosoma cruzi [4] it was 16000 nM; with L6 it was more than 129000 nM.
With `CC(C)Oc1cc(NC(=N)c2cccnn2)ccc1-c1ccc(-c2ccc(NC(=N)c3cccnn3)cc2OC(C)C)o1`, the selectivity ratio in [1] was determined as 3.09; in [5] it was 1.64; in data set [6], 1.06; in data set [7], 1.2. In addition, the half-inhibitory concentration (IC50) in the data set on Plasmodium falciparum [2] amounted to 582 nM; in [3] it was 1700 nM; with Trypanosoma cruzi [4], 1500 nM; in the data set on L6, 1800 nM.
With `CC(C)Oc1cc(NC(=N)c2ccc(Br)s2)ccc1-c1ccc(-c2ccc(NC(=N)c3ccc(Br)s3)cc2OC(C)C)o1`, the selectivity ratio in data set [1] was more than 120; in [6], more than 6.47. Besides, the IC50 in the data set with Plasmodium falciparum [2] is 914 nM; in data set [3], 17000 nM; with Trypanosoma cruzi [4], more than 110000 nM; in the data set with L6, more than 110000 nM.
Regarding `CC(C)Oc1cc(NC(=N)c2cc(Br)cs2)ccc1-c1ccc(-c2ccc(NC(=N)c3cc(Br)cs3)cc2OC(C)C)o1`, the selectivity ratio in [1] was more than 109; in data set [6], more than 2.46. Moreover, the IC50 in the data set with Plasmodium falciparum [2] is 992 nM; in data set [3], 43900 nM; in the data set with Trypanosoma cruzi [4], more than 108000 nM; in the data set with L6 it was more than 108000 nM.
As for `Cc1csc(C(=N)Nc2ccc(-c3ccc(-c4ccc(NC(=N)c5nc(C)cs5)cc4OC(C)C)o3)c(OC(C)C)c2)n1`, the results for the selectivity ratio in data set [1], in [5] and in [6] were more than 122, more than 12.2 and more than 1.55, respectively. In addition, the IC50 in the data set on Plasmodium falciparum [2] was 999 nM; in [3], 78600 nM; in the data set on Trypanosoma cruzi [4], more than 122000 nM; with L6, more than 122000 nM; in the data set on Leishmania amazonensis it was more than 10000 nM.
`Cc1nc(C(=N)Nc2ccc(-c3ccc(-c4ccc(NC(=N)c5csc(C)n5)cc4OC(C)C)o3)c(OC(C)C)c2)cs1`: the selectivity ratio in data set [1] turned out to be 54; in [5], 27.6; in data set [6] it was 6.36; in data set [7], 2.04. The IC50 in the data set on Plasmodium falciparum [2] turned out to be 87 nM; in [3], 740 nM; in the data set on Trypanosoma cruzi [4], 2300 nM; with L6 it was 4700 nM.
On to `CC(C)Oc1cc(NC(=N)c2csc(N)n2)ccc1-c1ccc(-c2ccc(NC(=N)c3csc(N)n3)cc2OC(C)C)o1`, for which the selectivity ratio in data set [1] came out at 94.9; in data set [5], 2.18; in [6] it was 10.4; in data set [7] it was 0.66. Also, the IC50 in the data set on Plasmodium falciparum [2] was determined as 39 nM; in data set [3], 357 nM; in the data set on Trypanosoma cruzi [4] it was 5600 nM; with L6, 3700 nM.
Consider `CNc1nc(C(=N)Nc2ccc(-c3ccc(-c4ccc(NC(=N)c5csc(NC)n5)cc4OC(C)C)o3)c(OC(C)C)c2)cs1`, for which the selectivity ratio in data set [1] was 25.8; in data set [5], 2.67; in data set [6], 8.69; in data set [7] it was 0.35. Also, the concentration for half-maximal inhibition (IC50) stood at 31 nM in the data set on Plasmodium falciparum [2], 92 nM in [3], 2300 nM with Trypanosoma cruzi [4] and 800 nM in the data set on L6.
As to `CC(=O)Nc1nc(C(=N)Nc2ccc(-c3ccc(-c4ccc(NC(=N)c5csc(NC(C)=O)n5)cc4OC(C)C)o3)c(OC(C)C)c2)cs1.Cl`, the selectivity ratio in data set [1] amounted to 66.7; in data set [5], 2.73; in data set [6] it was 50; in data set [7], 0.38. Also, the IC50 was 9 nM with Plasmodium falciparum [2], 12 nM in data set [3], 1600 nM in the data set with Trypanosoma cruzi [4] and 600 nM with L6. In addition, the “Ratio IC50” value with Plasmodium falciparum [9] is on record as 5.
Take `CC(=O)N(C)c1nc(C(=N)Nc2ccc(-c3ccc(-c4ccc(NC(=N)c5csc(N(C)C(C)=O)n5)cc4OC(C)C)o3)c(OC(C)C)c2)cs1`: the selectivity ratio turned out to be 22.6 in data set [1], 0.99 in data set [5], 10.3 in data set [6] and 0.26 in data set [7]. Also, the IC50 in the data set on Plasmodium falciparum [2] was found to be 35 nM; in data set [3] it was 78 nM; in the data set with Trypanosoma cruzi [4] it was 3100 nM; in the data set on L6, 800 nM.
Take `CC(C)Oc1cc(NC(=N)c2ccc[nH]2)ccc1-c1ccc(-c2ccc(NC(=N)c3ccc[nH]3)cc2OC(C)C)o1`: the selectivity ratio in [1] amounted to 40; in data set [5] it was 1.11; in data set [6], 8.69; in [7], 0.24. Further, the half-maximal inhibitory concentration (IC50) in the data set on Plasmodium falciparum [2] is 25 nM; in data set [3], 115 nM; with Trypanosoma cruzi [4], 4100 nM; in the data set with L6, 1000 nM.
`CC(C)Oc1cc(NC(=N)c2ncc[nH]2)ccc1-c1ccc(-c2ccc(NC(=N)c3ncc[nH]3)cc2OC(C)C)o1`: the selectivity ratio in [1] is 107; in [5], 4.32; in data set [6] it was 26.7; in [7] it was 2.67. In addition, the 50% inhibitory concentration (IC50) in the data set with Plasmodium falciparum [2] was 15 nM; in data set [3], 60 nM; in the data set with Trypanosoma cruzi [4], 600 nM; with L6 it was 1600 nM.
For `CC(C)Oc1cc(NC(=N)c2cn(C)cn2)ccc1-c1ccc(-c2ccc(NC(=N)c3cn(C)cn3)cc2OC(C)C)o1`, the selectivity ratio was 148 in data set [1], 1.6 in data set [5], 74.1 in [6] and 0.44 in data set [7]. Moreover, the IC50 in the data set on Plasmodium falciparum [2] is 54 nM; in data set [3], 108 nM; in the data set with Trypanosoma cruzi [4], 18000 nM; with L6, 8000 nM.
Turning to `CC(C)Oc1cc(NC(=N)c2ccn(C)n2)ccc1-c1ccc(-c2ccc(NC(=N)c3ccn(C)n3)cc2OC(C)C)o1`, the selectivity ratio in data set [1] was found to be 20; in data set [5], 1.89; in [6], 3.21; in [7], 0.23. Besides, the concentration for half-maximal inhibition (IC50) in the data set on Plasmodium falciparum [2] came out at 70 nM; in data set [3] it was 436 nM; in the data set on Trypanosoma cruzi [4], 6100 nM; with L6, 1400 nM.
With `O=C(Cn1ccnc1[N+](=O)[O-])NCc1ccccc1` [BENZNIDAZOLE], the IC50 is 1870 nM with Trypanosoma cruzi [4] and more than 150000 nM in the data set with L6. Also, the selectivity ratio in data set [7] was more than 80.

For the origin of these results see ChEMBL document CHEMBL3286095, “Synthesis and antiparasitic activity of new bis-arylimidamides: DB766 analogs modified in the terminal groups” (Eur J Med Chem, 2014).
